# Screening results deposited in PubChem by The Scripps Research Institute Molecular Screening Center.
# ARFGAP1 inh = inhibits rat ARF GTPase activating protein 1; Arfgap1-stimulated ARF1 GTP hydrolysis, GDP FP detection; inhibition, % at 16.5 µM; AID 651572; Q62848; 360,000 tested, 0.26% active;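 active means inhibition above a per-plate limit, mean inhibition of low control wells plus 3 SD, cut at about 25% in these data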;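 further: 0% = DMSO wells with enzyme and 100% = wells lacking Arfgap1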
#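 system = rat Arfgap1 catalytic domain, aa 1-136 | technique = FP, GDP Alexa 633 tracer displaced from anti-GDP antibody, 620/688 nm | compound = one concentration, 16.5 µM, DMSO 1.26% | medium = HEPES-based buffer, pH 7.5 | timing = compound-enzyme preincubation 20 min, reaction 120 min, detection 60 min, 25 °C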
# LEDGF integ inh = blocks HIV-1 LEDGF/p75-dependent DNA integration | inhibition, % at 3.7 µM | 370,000 tested, 0.64% active | TR-FRET IN-LEDGF/p75 DNA integration, Eu/Cy5;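 active means inhibition above the screen-wide mean plus 3 SD, cut at about 13% in these data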;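 further: signal is the Cy5 over europium emission ratio at 671 and 618 nm; 0% = plate median of compound wells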
# TDP2 absorb = TDP2 (human) inhibition, absorbance primary screen; O95551; 370,000 tested, 0.34% active; inhibition, % at 12.8 µM; recombinant TDP2, T5PNP hydrolysis, p-nitrophenol absorbance 415 nm;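 active means inhibition above the mean of all tested compounds plus 3 SD, set per campaign, cut at about 25% in these data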;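 further: 0% = DMSO with enzyme and 100% = buffer with substrate but no TDP2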
# Target sequence (O95551 whole entry, looked up): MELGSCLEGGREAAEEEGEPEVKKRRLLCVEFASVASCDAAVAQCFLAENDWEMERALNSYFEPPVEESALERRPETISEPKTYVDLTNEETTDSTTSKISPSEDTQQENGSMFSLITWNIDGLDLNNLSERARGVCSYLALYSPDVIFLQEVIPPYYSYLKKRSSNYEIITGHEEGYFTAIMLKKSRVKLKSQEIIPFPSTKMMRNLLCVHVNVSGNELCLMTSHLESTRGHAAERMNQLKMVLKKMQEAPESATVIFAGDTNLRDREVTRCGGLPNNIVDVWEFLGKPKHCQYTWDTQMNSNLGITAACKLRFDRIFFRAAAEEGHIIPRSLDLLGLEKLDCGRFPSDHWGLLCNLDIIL
#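 Material: recombinant human TDP2; quantity: TDP2 enzyme at 120 nM final; medium: Tris-HCl pH 7.5 with MgCl2; compound: single concentration, 12.8 µM nominal, with 1% DMSO; incubation: 2 h enzyme incubation at 37 °C; signal: epi absorbance; measure: percent inhibition; benchmarks: high control without enzyme, low control DMSO plus TDP2; repeats: singlicate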
# MBD2 DNA inh = MBD2-methylated oligo binding inhibition | Q9UBB5 | TR-FRET, MBD2 binding to methylated oligonucleotide | inhibition, % at 4.4 µM | 370,000 tested, 0.31% active; in the data active means inhibition above about 13%
# Target sequence (Q9UBB5 whole entry, looked up): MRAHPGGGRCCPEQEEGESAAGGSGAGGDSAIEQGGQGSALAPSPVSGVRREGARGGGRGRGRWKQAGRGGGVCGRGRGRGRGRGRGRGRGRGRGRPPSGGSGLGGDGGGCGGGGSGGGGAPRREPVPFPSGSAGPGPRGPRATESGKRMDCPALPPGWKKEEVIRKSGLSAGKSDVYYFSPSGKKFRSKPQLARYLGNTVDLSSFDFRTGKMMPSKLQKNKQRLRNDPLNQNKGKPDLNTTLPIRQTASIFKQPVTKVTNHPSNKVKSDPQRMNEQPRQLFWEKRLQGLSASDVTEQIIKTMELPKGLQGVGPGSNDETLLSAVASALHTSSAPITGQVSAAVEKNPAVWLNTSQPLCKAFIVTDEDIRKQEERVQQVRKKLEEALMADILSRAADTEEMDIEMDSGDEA
# ASAP1 GAP inh = inhibitors of human ASAP1 ArfGAP activity; inhibition, % at 16.5 µM; Q9ULH1; ASAP1-stimulated ARF1 GTP hydrolysis, GDP FP detection; 360,000 tested, 0.19% active; AID 624377; in the data active means inhibition above about 25%;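 further: 0% = vehicle with enzyme and substrate and 100% = no enzyme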
# UHRF1 MBD2 ctr = UHRF1 methyl-DNA binding inhibition. Q96T88. UHRF1 binding to methylated oligo, TR-FRET. inhibition, % at 4.4 µM. 370,000 tested, 0.75% active; in the data active means inhibition above about 21%;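 further: UHRF1 SRA domain binding a hemimethylated CpG hairpin DNA probe; 0% = median of test compound wells and 100% = reference inhibitor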
# IN multimer act = activates HIV-1 integrase multimerization in LEDGF counter-screen | 2,000 tested, 17% active | shares compounds with LEDGF integ inh | activation, % at 7.7 µM | AID 1053131 | TR-FRET HIV-1 integrase multimerization, biochemical; in the data active means activation above about 8.9%
# TR-FRET interf = counter-screen for LEDGF/p75 integration inhibitors: TR-FRET optical interference | shares compounds with LEDGF integ inh | TR-FRET optical interference counterscreen, HIV-1 IN multimerization | AID 1053135 | inhibition, % at 7.7 µM | 2,000 tested, under 10 active;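 active means inhibition above the mean over all tested compounds plus 3 SD, which no compound reached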;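 further: 0% = integrase with antibodies and DMSO and 100% = antibodies without integrase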
# IN-LEDGF confirm = LEDGF/p75-dependent HIV-1 integration inhibition, confirmation; shares compounds with LEDGF integ inh; TR-FRET LEDGF/p75-dependent HIV-1 integration, biochemical; inhibition, % at 3.7 µM; 2,000 tested, 36% active; AID 1053136; in the data active means inhibition above about 14%
# Numbers without * were called inactive; · = not tested or not shown. The list is not random: actives were taken first. Their share in the collection is about 2%.
SMILES,ARFGAP1 inh,LEDGF integ inh,TDP2 absorb,MBD2 DNA inh,ASAP1 GAP inh,UHRF1 MBD2 ctr,IN multimer act,TR-FRET interf,IN-LEDGF confirm
Cn1c(-c2ccc3c(c2)OCO3)cc(=O)c2ccccc21,4.8,-0.1,-16.1,2.8,-7.2,0.4,·,·,·
COc1ccc(CCNC(=O)Cc2cccs2)cc1OC,-5.1,22.0*,0.3,-3.8,-3.6,0.8,0.6,-3.1,4.2
CCCC1CCC2(CCCN2CCOC(=S)Nc2ccccc2Br)CC1 (centres undefined),·,-4.2,-2.6,1.9,·,2.3,·,·,·
Cc1[nH]c(=O)[nH]c1C(=O)CCCCC(=O)OCC(=O)Nc1ccccn1,-1.4,82.0*,5.8,1.6,9.7,-2.6,0.4,-1.8,80.7*
CCOC(=O)c1c(NC(=O)c2ccc(S(=O)(=O)N(C)CC3CCCO3)cc2)sc2c1CCN(C)C2 (centres undefined),3.9,-4.2,-10.5,9.3,13.4,13.9,·,·,·
COc1ccccc1N(CC(=O)NCc1ccco1)S(=O)(=O)c1ccc(C)cc1,-0.2,23.1*,9.8,7.5,5.6,28.9*,4.5,-16.6,28.4*
O=C(Nc1ccccc1N1CCCCC1)c1ccc(OC(F)F)cc1,-0.1,35.9*,5.0,-2.4,5.0,1.8,1.0,-3.7,3.7
COC(=O)[C@]12C[C@H](CC(=O)NCc3ccc(OC)c(OC)c3)C(=O)N(Cc3ccco3)C1=C[C@H](C1CCCC1)O[C@@H]2C,·,-0.6,3.1,5.8,·,1.7,·,·,·
O=C(C1CCCN1S(=O)(=O)c1ccc([N+](=O)[O-])cc1)N1CCN(c2ccccc2)CC1 (centres undefined),·,-4.5,5.3,6.4,·,0.6,·,·,·
CC(C)Cc1nc(SCC(=O)Nc2nnc(CC(C)C)s2)n[nH]1,-0.8,13.9*,-3.0,2.3,5.7,3.3,-1.1,5.4,2.8
COc1ccc(/C=N/NC(=O)c2nn(-c3ccccc3)c(=O)c3c(N)scc23)cc1,14.5,17.2*,20.3,-1.8,1.8,12.0,6.5,-23.2,16.6*
O=C(CSc1nnc(CNC(=O)c2cccc(C(F)(F)F)c2)o1)NC1CCCC1,3.5,44.5*,1.0,-6.5,-6.4,1.2,-0.2,1.2,-1.4
Oc1ccc(C=Nc2cccc3ncccc23)c(O)c1,6.5,16.0*,9.0,-10.4,-0.4,-2.8,16.8*,-59.7,22.1*
CC(=O)c1c(C)[nH]c(C(=O)COC(=O)c2ccc3c(=O)n4c(nc3c2)CCC4)c1C,-3.0,-2.1,-4.0,-4.0,-2.6,-1.2,·,·,·
CCCC1CCC2(CCCN2CCOC(=S)Nc2ccccc2OC)CC1 (centres undefined),·,2.8,-10.1,2.3,·,6.3,·,·,·
Cn1ccnc1CN1CCC[C@]2(CC[C@H](CCC#N)O2)C1,·,0.8,13.2,-1.1,·,-1.7,·,·,·
O=C(c1ccccc1)c1ccc(O)c(O)c1O,-22.6,22.4*,-9.1,10.7,-5.7,17.4,1.7,-8.3,42.1*
O=C(O)c1ccc(C#Cc2cccc(F)c2)cn1,·,-3.6,6.2,0.4,·,2.1,·,·,·
O=C(Nc1ccccc1N1CCCCC1)c1ccc(F)cc1,-6.5,1.4,0.1,-8.1,7.6,-5.2,·,·,·
C=CCn1c(COc2ccccc2)nnc1SCC(=O)Nc1ccc(S(=O)(=O)Nc2cc(C)nc(C)n2)cc1,·,-2.6,7.3,-3.1,·,0.9,·,·,·
CCOc1cc(CNc2ccc(N3CCOCC3)cc2)cc(Br)c1OCC,-8.1,14.7*,16.0,-6.6,3.8,-1.2,1.6,-8.1,-3.5
COc1cc(/C=C(\C#N)c2nc3ccccc3[nH]2)cc(OC)c1O,14.0,15.8*,0.2,-3.1,2.3,-10.3,7.6,-38.4,2.2
CCOC(=O)CC[C@@H]1CC[C@]2(CCCN(Cc3cccs3)C2)O1,·,0.8,1.2,-5.2,·,1.7,·,·,·
CCOCC(=O)Nc1cc(C(F)(F)F)ccc1Oc1cccc(Br)c1,-2.4,-1.9,-8.0,0.5,-7.8,-1.4,·,·,·
O=C1/C(=C\c2ccc(O)cc2)SC(=S)N1c1cccnc1,3.7,3.7,-5.0,-0.1,-0.6,-2.3,·,·,·
SMILES,ARFGAP1 inh,LEDGF integ inh,TDP2 absorb,MBD2 DNA inh,ASAP1 GAP inh,UHRF1 MBD2 ctr,IN multimer act,TR-FRET interf,IN-LEDGF confirm
CC(=O)Nc1cc(C(F)(F)F)ccc1Oc1cccc(Br)c1,7.2,15.7*,12.4,-1.1,-7.7,3.7,-2.0,10.2,-0.8
COc1ccc(CCNC(=O)Cn2c(=O)oc3cc(Cl)ccc32)cc1OC,-1.6,33.8*,3.9,0.7,1.2,-1.5,-0.3,1.4,-1.0
CN(C)CC(=O)N[C@H]1C[C@@H]2O[C@@H](CO)CC[C@@H]2O[C@@H]1CCc1ccc(-c2ccc(F)cc2)cc1,·,3.9,4.1,4.8,·,2.8,·,·,·
COc1ccc2cc(-c3cccc4[nH]cc(C)c34)ccc2c1,·,-1.3,3.3,1.7,·,0.3,·,·,·
O=S(=O)(O)c1cc(O)c(N=Nc2ccc(O)cc2O)c2ccccc12,10.8,32.5*,16.4,-7.2,17.4,11.7,95.1*,-338.5,40.4*
O=C(C1CCC1)N1CCc2cc(S(=O)(=O)C3CCN(Cc4ccc(F)cc4)CC3)ccc21,·,5.1,-1.3,-1.9,·,0.1,·,·,·
CCc1ccc(CN2CCC(CO)(CC3CCCCO3)CC2)o1 (centres undefined),-6.8,13.3*,-17.4,-2.5,-17.8,0.4,-0.4,2.1,1.1
C[C@](N)(Cc1ccc(O)c(O)c1)C(=O)O,3.0,60.0*,5.4,12.2,-0.3,40.1*,7.1,-35.8,-4.4
Cn1c(=O)c2c(nc(NN=C3CCCC3)n2C)n(C)c1=O,-7.8,19.2*,6.5,-1.4,13.2,2.1,6.5,-32.6,10.3
O=C(C(O)c1ccc(Br)cc1)N1CCC(Nc2ccc3[nH]ncc3c2)CC1 (centres undefined),6.1,17.1*,4.2,-2.9,6.8,-5.5,4.9,-24.8,1.2
O=c1cc(-c2ccccc2)[nH]n1-c1nc2ccccc2[nH]1,4.2,2.6,5.9,0.1,4.9,-4.3,·,·,·
CC(=O)N1CCN(C(=O)CN2C(=O)CC(C)(C)S(=O)(=O)c3ccccc32)CC1,·,0.0,-11.5,2.1,·,6.2,·,·,·
O=C(NC1CCc2ccccc21)c1cc(-c2ccc(Cl)cc2)nc2ccccc12 (centres undefined),·,-2.0,-1.1,0.8,·,3.6,·,·,·
